Reference: PubChem BioAssay AID704 (The Scripps Research Institute Molecular Screening Center, 2007)
The whole screen tested about 97,000 compounds, of which about 770 (0.79%) were called active. The sample as a whole holds a higher share of actives than the screen did. Unmarked numbers belong to inactive results.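 How the source made its calls: active means inhibition above the screen-wide mean plus 3 SD (cut at about 35% in these data); inactive means the rest.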

molecular target: Protein Rev (Human immunodeficiency virus type 1 group M subtype B (isolate WMJ22)) (UniProt P05866); test: disruptors of Rev peptide-RRE RNA complex – biochemical, FRET, protein-RNA interaction, primary screen (AID 704); conditions: Rev peptide-RRE RNA binding, at 8 µM, hits give high values;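 further: 0% = median DMSO wells and 100% = median Neomycin B control wells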
How it was run: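 Assay system: labelled RRE RNA duplex and labelled Rev peptide / Medium: HEPES pH 7.5 salt buffer with EDTA / Reagent: labelled Rev peptide / Schedule: 5 + 15 min at 25 °C / Signal: FRET, excitation 480 nm, emission 540 nm donor and 671 nm acceptor / Benchmarks: DMSO and neomycin B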

Chain of Protein Rev (Human immunodeficiency virus type 1 group M subtype B (isolate WMJ22)) (P05866 whole entry, looked up): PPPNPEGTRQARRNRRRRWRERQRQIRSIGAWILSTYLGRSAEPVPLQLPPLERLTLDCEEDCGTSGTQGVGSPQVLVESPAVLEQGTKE

Row | Compound | inhibition
1 | CC(=O)Oc1ccc(NC(=O)CCC2CCCCC2)c(C(=O)O)c1 | -1.47%
2 | CCN(CC)C(=O)CSc1nnc(C2CCCCC2)o1 | -0.19%
3 | Cc1ccc2nc(Nc3ccccc3O)nc(-c3ccccc3)c2c1 | 9.78%
4 | Cc1cccn2c(=O)c(/C=C3\SC(=S)N(CC(C)C)C3=O)c(NCCCOC(C)C)nc12 | 73.4% (active)
5 | Cc1cccc(CSc2nnc(NC(=O)CSc3nnc(C)s3)s2)c1 | 2.97%
6 | Cc1c(-c2ccccc2)cn2c1-c1ccc(C)n1CC2 | 47.1% (active)
7 | COc1ccc(Nc2nc(=O)[nH]nc2C)cc1 | 4.41%
8 | CCCCCCNC(=O)CSc1nccn1Cc1ccccc1 | 1.79%
9 | CCCCCCc1cc2cc(-c3nnc(-c4ccccc4)o3)c(=O)oc2cc1O | 136% [fluorescence artefact?] (active)
10 | CCOC(=O)c1c(NC(=S)Nc2ccccc2)sc2c1CCN(C)C2 | 103% [fluorescence artefact?] (active)
11 | CC(CN1CCOCC1)c1ccccc1 (stereo not drawn) | 10.4%
12 | Cc1ccccc1N/N=C/c1ccc(N2CCOCC2)cc1 | 6.17%
13 | N#CC1=C(N)C(C#N)(C#N)[C@H](c2ccsc2)[C@H]2COCC=C12 | 35.5%
14 | CCOc1cc(/C=C2/N=C(c3ccc(C(C)(C)C)cc3)OC2=O)cc(Cl)c1OS(C)(=O)=O | -2.97%
15 | O=C(C1=C(O)C(=O)N(Cc2ccccc2)C1c1ccco1)c1ccco1 (stereo not drawn) | 0.29%
16 | C=CCC(NCc1ccco1)c1ccc(OC)cc1 (stereo not drawn) | 2.12%
17 | CCCNC(=O)c1c(N)n(-c2ccc(S(N)(=O)=O)cc2)c2nc3ccccc3nc12 | 1.66%
18 | CC(=O)Nc1ccc(S(=O)(=O)N2CCN(C(=O)c3ccccc3F)CC2)cc1 | 4.25%
19 | CCOCc1nnc(NC(=O)CSc2ccc(C)cc2)s1 | 6.99%
20 | Cc1[nH]c2ccccc2c1C(=O)COC(=O)C(C)C | 2.32%
21 | COC(=O)/C(NC(C)=O)=C(\C)c1ccc(Cl)cc1 | 1.2%
22 | O=C(Cc1c[nH]c2ccccc12)OCCOC(=O)Cc1c[nH]c2ccccc12 | 3.26%
23 | CCCCCCn1c(CN2CCCC(C)C2)nc2c1c(=O)n(C)c(=O)n2C (stereo not drawn) | 7.64%
24 | CCC(c1nnnn1C(C)(C)C)N(Cc1cc2cccc(C)c2n2nnnc12)C1CCCC1 (stereo not drawn) | 7.78%

Row | Compound | inhibition
25 | CN1/C(=C\C=C2\N=C(c3ccc(F)cc3)OC2=O)C(C)(C)c2ccccc21 | 48.7% (active)
26 | COc1cccc(OC)c1C(=O)Nc1ccc(N2CCCCC2)cc1 | 4.3%
27 | CN(C)CCNC(=O)Nc1cccc(Cl)c1Cl | 2.97%
28 | CS(=O)(=O)c1ccc2c(c1)SC1=NC(=O)/C(=C/c3ccco3)C(=N)N12 | 36.1% (active)
29 | CCOc1ccc(CN(Cc2ccco2)S(=O)(=O)c2ccc(-n3cnnn3)c(OC)c2)cc1 | 18.6%
30 | O=C(c1ccc2c(c1)OCO2)N1CCOCC1 | 2.74%
31 | COc1ccc(CNC(=O)c2c(C)cc(=O)oc2C)cc1OC | 10.2%
32 | CCOC(=O)c1c(C)oc2cc(Br)c(OCC(N)=O)cc12 | -5.76%
33 | COCCCNCC(=O)Nc1sc(C)c(C)c1C(=O)OC | 1.88%
34 | N#C/C(=C(/O)COc1cccc2ccccc12)c1nc2ccccc2[nH]1 | 8.41%
35 | CCCCSc1[nH]c(=O)c(C(=O)OCC)cc1C#N | 0.71%
36 | COc1cccc2c1OCC(C(=O)NCc1ccc(Cl)cc1Cl)=C2 | 10.5%
37 | OC(COc1ccc2c(c1)CCC2)CN1CCN(c2cccc(Cl)c2)CC1 (stereo not drawn) | 13.2%
38 | CCN(CC)c1ccc(/C=N/Nc2nc(C)cc(=O)[nH]2)cc1 | 15.3%
39 | COc1ccc(-c2cc(C3CCN(c4ncccc4[N+](=O)[O-])CC3)[nH]n2)cc1 | 15.1%
40 | CC(C)=C1SC(N2CCN(c3cccc(C)c3)CC2)=NC1=O | 3.88%
41 | CCOc1ccc(C(O)Cc2nc3ccccc3n2C)cc1 (stereo not drawn) | -0.15%
42 | Cc1nn(-c2ccccn2)c2c1C(c1ccncc1)C1=C(CC(C)(C)CC1=O)N2 (stereo not drawn) | 12.1%
43 | O=C(NCCOc1ccccc1)c1ccccc1 | 7.52%
44 | O=C(Nc1ccccc1-c1nnn(CC(=O)N2CCCc3ccccc32)n1)c1cccc(Cl)c1 | 13.6%
45 | N#Cc1c(N)n(CCOC(=O)c2ccc(Cl)cc2)c2nc3ccccc3nc12 | 7.97%
46 | CC1=NN(c2cccc(Cl)c2)C(=O)C12CC(C)=C(C)CS2 (stereo not drawn) | 16.6%
47 | CC(=O)Nc1cccc(/C(C)=N/NC(=O)c2ccccc2Cl)c1 | -0.39%
48 | CN1/C(=C\C(=O)c2oc3ccccc3c2N)C(C)(C)c2ccccc21 | 6.51%

Row | Compound | inhibition
49 | Cc1ccc(-c2noc(CSc3nnc(-c4ccncc4)n3-c3ccc(F)cc3)n2)cc1 | 1.43%
50 | Cc1ccc(C)c(NC(=O)C2Cc3ccccc3CN2C(=O)OCc2ccccc2)c1 (stereo not drawn) | 15.4%
51 | COc1ccc(CN(CC(=O)NC2CCCC2)C(=O)CCC(=O)Nc2cc(C)on2)cc1 | -2.37%
52 | O=c1c2ccccc2c(-c2ccc(Br)cc2)nn1Cc1ccccc1 | 10.1%
53 | CN1OC(COC(=O)c2ccc(Cl)cc2)CC1c1ccccc1 (stereo not drawn) | 7.44%
54 | Oc1ccc2ccc3cccc[n+]3c2c1 | 120% [fluorescence artefact?] (active)
55 | Cc1cc(=O)oc(C)c1C(=O)NCc1ccc(F)cc1 | 8.7%
56 | Cc1cccc(N(CC(=O)Nc2ccc(-c3nc4ccc(C)cc4s3)cc2)S(C)(=O)=O)c1 | 1.45%
57 | Cc1cccc(COc2ccccc2/C=N/Nc2ccc([N+](=O)[O-])cc2)c1 | 64% (active)
58 | CC(C)CCNC(=O)Cn1c(=O)oc2cc(S(=O)(=O)N3CC(C)CC(C)C3)ccc21 (stereo not drawn) | 4.77%
59 | COc1ccccc1C(c1nnnn1C(C)(C)C)N1CCN(Cc2ccccc2)CC1 (stereo not drawn) | 5.48%
60 | O=C(Nc1nccs1)C1CCN(S(=O)(=O)c2ccc(Cl)c(C(F)(F)F)c2)CC1 | 11.3%
61 | OC(COCCC12CC3CC(CC(C3)C1)C2)CN1CCCCC1 (stereo not drawn) | -1.79%
62 | Clc1ccc2c(c1)C1=C(C(c3ccncc3)O2)C(c2ccc(Br)cc2)n2ncnc2N1 (stereo not drawn) | -1.15%
63 | CCOc1nnc(C)c2c(C)n(-c3cccc(Cl)c3)nc12 | 53.5% (active)
64 | COCc1cc(C)nc2sc(C(=O)NC3CCCCC3)c(N)c12 | 12.8%
65 | Cc1ccc(NC(=O)Nc2ccc3oc(C)nc3c2)cc1 | 7.33%
66 | CCCCNC(=O)OC(C)CNC(=O)OC (stereo not drawn) | -1.24%
67 | O=C(COc1ccc(/C=N/NS(=O)(=O)c2ccccc2)cc1)NCCc1ccccc1 | 6.41%
68 | CCOC(=O)c1cc2n(c1N)-c1ccccc1C2=O | 107% [fluorescence artefact?] (active)
69 | CCC(=O)N(Cc1ccccc1)c1ccccn1 | 7.11%
70 | Cn1c2c(c(=O)n(C)c1=O)C(c1cccc([N+](=O)[O-])c1)Nc1ccccc1O2 (stereo not drawn) | 0.04%
71 | CCCCOC(=O)Cn1c(=O)n(CC(=O)OCCCC)c2cc(C)ccc21 | 3.29%
72 | COc1nc(NC2CCCCC2)nc(N2CCCCCC2)n1 | 2.85%

Row | Compound | inhibition
73 | O=C(Nc1ccc(-n2ccnc2P(=O)(O)c2ccccc2)cc1)c1ccccc1Br | -0.76%
74 | O=C1c2ccccc2C(=O)c2c1cccc2N1CCN(Cc2ccccc2)CC1 | 10.8%
75 | Cc1ccc(-n2c(CNc3ccc(F)cc3)nnc2SCC(=O)N2CCOCC2)cc1 | 5.16%
76 | CCOC(=O)C1=C(CN2CCc3ccccc32)NC(=O)NC1c1ccc(Cl)cc1 (stereo not drawn) | 10.3%
77 | CCN(CC)C(=O)CSc1ncnc2c1cnn2-c1ccccc1 | 9.25%
78 | O=c1c2ccccc2nc2n1C(CSCc1cccc(C(F)(F)F)c1)CS2 (stereo not drawn) | 5.83%
79 | CCCNC(=O)CN(Cc1ccccc1F)S(=O)(=O)c1ccc(C)cc1 | 8.11%
80 | Brc1ccc(C2=CC(c3ccco3)n3ncnc3N2)cc1 (stereo not drawn) | 124% [fluorescence artefact?] (active)
81 | CCOc1ccc(NC(=O)N(CC(C)C)CC(C)C)cc1 | 7.89%
82 | CCOC(=O)c1cnn(Cc2ccccc2Cl)c1N | 3.78%
83 | CCOc1ccc2c(c1)C(c1ccc(C)cc1)=NNC(c1ccc(C)cc1)=N2 | -0.68%
84 | CCOCCOCCC(C(=O)O)P(=O)(c1ccccc1)c1ccccc1 (stereo not drawn) | 0.47%
85 | Cc1ccc(Cc2cnc(NC(=O)/C(C#N)=C/c3ccc(-c4cccc([N+](=O)[O-])c4)o3)s2)cc1 | 5.73%
86 | CCC(C)n1c(-c2cc(OC)c(OC)c(OC)c2)nc2nc3ccccc3nc21 (stereo not drawn) | 2.36%
87 | Clc1ccc(-n2nnnc2CN2CCCCC2)cc1Cl | 1.19%
88 | O=C(O)c1ccccc1NC(=S)NC(NC(=O)c1ccccc1[N+](=O)[O-])C(Cl)(Cl)Cl (stereo not drawn) | -3.09%
89 | Cc1cc(OCCOc2cccc3cccnc23)c(C)cc1Cl | 17.3%
90 | COc1cc(/C=C(\C#N)c2nc3c(s2)CC(C)CC3)ccc1O (stereo not drawn) | 66% (active)
91 | Cc1cccc(N(C(=O)c2ccc(CN3CCOCC3)o2)C(C(=O)NC2CCCCC2)c2ccc(F)cc2)c1 (stereo not drawn) | 0.55%
92 | COc1ccc(C(=O)N2CC3(C)CC2CC(C)(C)C3)cc1OC (stereo not drawn) | 1.95%
93 | CC1CCN(C(=O)CN(c2ccc(Oc3ccccc3)cc2)S(C)(=O)=O)CC1 | 2.29%
